The record followed here is ChEMBL document CHEMBL4118144, “Design, Synthesis, and Testing of Potent, Selective Hepsin Inhibitors via Application of an Automated Closed-Loop Optimization Platform” (J Med Chem, 2018).

Assay [1] concerns Serine protease hepsin (Homo sapiens), P05981 [D161E,R162K]. Briefly: Inhibition of recombinant C-terminal His10-tagged human Hepsin (R45 to […] residues) D161E/ R162K double mutant expressed in mouse NS0 cells assessed as decrease in HGF beta chain formation at 1 uM incubated for 30 mins in presence of recombinant human pro-HGF by immunoblot method. The format is cell-based. The method in brief: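 Recombinant human Pro-HGF incubated with recombinant human hepsin plus inhibitor at 37°C for 30 min; processing analysed by immunoblot with an antibody recognizing Pro-HGF and the α and β chains.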

Assay [2] has as its target Serine protease hepsin (Homo sapiens, UniProt P05981). Briefly: Inhibition of hepsin-mediated conversion of Pro-HGF into active form in human HCC1937 cells assessed as decrease in MET phosphorylation at 1 uM preincubated for 30 mins followed by recombinant human pro-HGF addition measured after 30 mins by immunoblot method. It counts as cell-based. In a few lines:
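Hs578T or HCC1937 breast cells incubated with DMSO or inhibitor, then 50 ng/mL recombinant human Pro-HGF added; MET pathway activation (phospho-MET) assessed by immunoblotting.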

The source made the active and inactive calls. No cut-off for these calls is given here.

Chain of Serine protease hepsin (P05981 1-162 limits assumed): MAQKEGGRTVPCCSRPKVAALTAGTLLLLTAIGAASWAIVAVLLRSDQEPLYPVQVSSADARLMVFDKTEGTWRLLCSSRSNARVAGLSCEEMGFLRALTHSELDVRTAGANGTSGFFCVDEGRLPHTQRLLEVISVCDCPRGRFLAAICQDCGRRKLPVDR
Chain of Serine protease hepsin (P05981 163-417 limits assumed): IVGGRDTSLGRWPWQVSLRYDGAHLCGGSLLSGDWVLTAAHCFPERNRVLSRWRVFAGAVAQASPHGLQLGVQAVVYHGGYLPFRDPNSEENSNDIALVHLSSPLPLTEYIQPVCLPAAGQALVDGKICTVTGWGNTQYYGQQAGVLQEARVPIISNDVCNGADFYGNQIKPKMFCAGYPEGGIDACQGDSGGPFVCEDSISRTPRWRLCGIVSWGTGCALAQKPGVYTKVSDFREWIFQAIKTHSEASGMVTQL
Chain of Serine protease hepsin (Homo sapiens), P05981 [D161E,R162K] (P05981 whole entry D161E/R162K): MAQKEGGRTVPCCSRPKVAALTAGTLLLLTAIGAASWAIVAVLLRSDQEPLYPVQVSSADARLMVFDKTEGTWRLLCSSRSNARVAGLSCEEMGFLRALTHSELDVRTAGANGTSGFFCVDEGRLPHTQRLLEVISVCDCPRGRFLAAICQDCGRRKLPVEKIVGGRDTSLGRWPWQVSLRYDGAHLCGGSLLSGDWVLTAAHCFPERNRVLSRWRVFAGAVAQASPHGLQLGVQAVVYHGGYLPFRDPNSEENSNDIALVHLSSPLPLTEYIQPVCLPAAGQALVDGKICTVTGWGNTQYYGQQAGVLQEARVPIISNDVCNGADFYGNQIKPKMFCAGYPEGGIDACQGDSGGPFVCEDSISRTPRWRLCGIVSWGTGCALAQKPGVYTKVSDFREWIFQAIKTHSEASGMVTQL

For the compound `Cc1ccc(S(=O)(=O)N[C@@H](C(=O)Nc2ccc(C(=N)N)cc2)c2ccccc2)cc1`, the inhibition entry in assay [1] and in assay [2] was “Active” throughout.
